Assays:
[1] = target: T1, Caspase-3 (Homo sapiens, UniProt P42574); experiment: Inhibition of human recombinant caspase 3 assessed as fluorescent 7-amido-4-methylcoumarin release
T1 sequence (P42574 whole entry): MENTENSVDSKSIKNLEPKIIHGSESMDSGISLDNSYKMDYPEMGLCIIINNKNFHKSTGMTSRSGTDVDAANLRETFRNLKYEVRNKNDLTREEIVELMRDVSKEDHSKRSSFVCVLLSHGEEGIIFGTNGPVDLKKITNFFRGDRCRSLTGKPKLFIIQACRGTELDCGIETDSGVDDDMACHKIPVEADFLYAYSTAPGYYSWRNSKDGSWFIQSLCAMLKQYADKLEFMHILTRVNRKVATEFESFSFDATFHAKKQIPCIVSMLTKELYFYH

[2] = target: T2, Caspase-7 (Homo sapiens, UniProt P55210); experiment: Inhibition of human recombinant caspase 7 assessed as fluorescent 7-amido-4-methylcoumarin release
T2 sequence (P55210 whole entry): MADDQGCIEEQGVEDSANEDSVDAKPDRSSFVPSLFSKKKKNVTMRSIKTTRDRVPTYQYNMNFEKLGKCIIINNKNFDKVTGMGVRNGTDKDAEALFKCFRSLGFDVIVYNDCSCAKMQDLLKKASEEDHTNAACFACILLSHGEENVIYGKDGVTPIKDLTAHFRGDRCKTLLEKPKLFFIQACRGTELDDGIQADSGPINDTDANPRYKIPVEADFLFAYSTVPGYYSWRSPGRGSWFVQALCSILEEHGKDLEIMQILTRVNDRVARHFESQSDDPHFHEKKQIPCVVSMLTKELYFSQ
Procedure, shortened: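 Recombinant human caspase-7, 1 U per well final, was mixed with inhibitor at various concentrations in 20 mM HEPES, 2 mM EDTA, 0.1% CHAPS, 5 mM DTT, pH 7.4. The reaction was started by adding Ac-DEVD-AMC substrate, with a stock of 2 mM in DMSO. AMC release was followed continuously at 37 °C (ex 360, em 460 nm), and IC50 was determined.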

| Structure (SMILES) | IC50 [1] | IC50 [2] |
| --- | --- | --- |
| CS(=O)(=O)/C=C/[C@H](CC(=O)O)NC(=O)OCc1ccccc1 | 435 µM |  |
| C[C@H](NC(=O)OCc1ccccc1)C(=O)N[C@H](/C=C/S(=O)(=O)c1ccccc1)CC(=O)O | 343 µM |  |
| CC(C)[C@H](NC(=O)OCc1ccccc1)C(=O)N[C@H](/C=C/S(=O)(=O)c1ccccc1)CC(=O)O | 388 µM |  |
| O=C(O)C[C@@H](/C=C/S(=O)(=O)c1ccccc1)NC(=O)OCC1c2ccccc2-c2ccccc21 |  | > 200 µM |
| C[C@H](NC(=O)OCc1ccccc1)C(=O)N[C@H](/C=C/S(C)(=O)=O)CC(=O)O | 656 µM |  |
| CC[C@H](C)[C@H](NC(=O)OCc1ccccc1)C(=O)N[C@H](/C=C/S(=O)(=O)c1ccccc1)CC(=O)O |  | > 200 µM |
| O=C(O)C[C@@H](/C=C/S(=O)(=O)c1ccccc1)NC(=O)OCc1ccccc1 | 453 µM |  |
| CC(=O)N[C@@H](CC(=O)O)C(=O)N[C@@H](CCC(=O)O)C(=O)N[C@H](C(=O)N[C@H](C=O)CC(=O)O)C(C)C |  | 0.0591 µM |
| CC(C)[C@H](NC(=O)OCc1ccccc1)C(=O)N[C@H](/C=C/S(C)(=O)=O)CC(=O)O | 133 µM | > 200 µM |
| CC(C)[C@H](NC(=O)OCC1c2ccccc2-c2ccccc21)C(=O)N[C@H](/C=C/S(C)(=O)=O)CC(=O)O |  | > 200 µM |
| CS(=O)(=O)/C=C/[C@H](CC(=O)O)NC(=O)OCC1c2ccccc2-c2ccccc21 |  | > 200 µM |
| CC(C)[C@H](NC(=O)OCC1c2ccccc2-c2ccccc21)C(=O)N[C@H](/C=C/S(=O)(=O)c1ccccc1)CC(=O)O |  | > 200 µM |
| CC[C@H](C)[C@H](NC(=O)OCc1ccccc1)C(=O)N[C@H](/C=C/S(C)(=O)=O)CC(=O)O |  | > 200 µM |
